Test results reported in ChEMBL document CHEMBL4257545, “Synthesis of novel perillyl-dihydropyrimidinone hybrids designed for antiproliferative activity” (Medchemcomm, 2018).
The source made the active and inactive calls. The calls are words filed in the database; no cut-off is given here.

What was measured:
UACC-62 [1] = test: Antiproliferative activity against human UACC62 cells assessed as cell growth inhibition after 48 hrs by sulforhodamine B assay; format: functional; conditions: UACC-62, 48 h
Outline: (§1)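 Human tumour lines and HaCaT normal keratinocytes in 96-well plates, exposed to compound in DMSO/RPMI (final DMSO 0.2%) for 48 h at 37 °C, 5% CO2. Cells were fixed with 50% trichloroacetic acid at time zero and after treatment. Protein was stained with sulforhodamine B and read at 540 nm. TGI (total growth inhibition) was derived by non-linear regression from triplicate runs.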

U-251 = test: Antiproliferative activity against human U251 cells assessed as cell growth inhibition after 48 hrs by sulforhodamine B assay; format: functional; conditions: U-251, 48 h; outline: as §1
MCF7 [2] = test: Antiproliferative activity against human MCF7 cells assessed as cell growth inhibition after 48 hrs by sulforhodamine B assay; format: functional; conditions: MCF7, 48 h; outline: as §1
NCI/ADR-RES [3] = test: Antiproliferative activity against human NCI/ADR-RES cells assessed as cell growth inhibition after 48 hrs by sulforhodamine B assay; format: functional; outline: as §1
786-0 [4] = test: Antiproliferative activity against human 786-0 cells assessed as cell growth inhibition after 48 hrs by sulforhodamine B assay; format: functional; conditions: 786-0, 48 h; outline: as §1
NCI-H460 = test: Antiproliferative activity against human NCI-H460 cells assessed as cell growth inhibition after 48 hrs by sulforhodamine B assay; format: functional; conditions: NCI-H460, 48 h; outline: as §1
PC-3 [5] = test: Antiproliferative activity against human PC3 cells assessed as cell growth inhibition after 48 hrs by sulforhodamine B assay; format: functional; conditions: PC-3, 48 h; outline: as §1
OVCAR-3 [6] = test: Antiproliferative activity against human OVCAR3 cells assessed as cell growth inhibition after 48 hrs by sulforhodamine B assay; format: functional; conditions: OVCAR-3, 48 h; outline: as §1
HT-29 [7] = test: Antiproliferative activity against human HT-29 cells assessed as cell growth inhibition after 48 hrs by sulforhodamine B assay; format: functional; conditions: HT-29, 48 h; outline: as §1
HaCaT = test: Cytotoxicity against human HaCaT cells assessed as cell growth inhibition after 48 hrs by sulforhodamine B assay; format: cell-based; outline: as §1
[8] = Selectivity index, ratio of TGI for human HaCaT cells to TGI for human U251 cells; format: toxicity; conditions: HaCaT cells and U251 cells, read-out: Selectivity Index
MCF7 [9] = test: Antiproliferative activity against human MCF7 cells at 25 uM after 48 hrs by sulforhodamine B assay; format: functional, cell-based
Outline: (§2)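 Growth-inhibition profile of each tumour line at a single compound concentration of 25 μM. Cells were treated in DMSO/RPMI (final DMSO 0.2%) for 48 h at 37 °C, 5% CO2. Cells were fixed with 50% TCA before and after exposure. Cellular protein was quantified by sulforhodamine B staining at 540 nm.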

NCI/ADR-RES [10] = test: Antiproliferative activity against human NCI/ADR-RES cells at 25 uM after 48 hrs by sulforhodamine B assay; format: functional, cell-based; outline: as §2
786-0 [11] = test: Antiproliferative activity against human 786-0 cells at 25 uM after 48 hrs by sulforhodamine B assay; format: functional, cell-based; outline: as §2
HT-29 [12] = test: Antiproliferative activity against human HT-29 cells at 25 uM after 48 hrs by sulforhodamine B assay; format: functional, cell-based; outline: as §2
UACC-62 [13] = test: Antiproliferative activity against human UACC62 cells at 25 uM after 48 hrs by sulforhodamine B assay; format: functional, cell-based; outline: as §2
PC-3 [14] = test: Antiproliferative activity against human PC3 cells at 25 uM after 48 hrs by sulforhodamine B assay; format: functional, cell-based; outline: as §2
OVCAR-3 [15] = test: Antiproliferative activity against human OVCAR3 cells at 25 uM after 48 hrs by sulforhodamine B assay; format: functional, cell-based; outline: as §2

Structure (SMILES) | TGI (UACC-62 [1]) [µM] | TGI (U-251) [µM] | TGI (MCF7 [2]) [µM] | TGI (NCI/ADR-RES [3]) [µM] | TGI (786-0 [4]) [µM] | TGI (NCI-H460) [µM] | TGI (PC-3 [5]) [µM] | TGI (OVCAR-3 [6]) [µM] | TGI (HT-29 [7]) [µM] | TGI (HaCaT) [µM] | selectivity ratio [8] | Activity (MCF7 [9]) | Activity (NCI/ADR-RES [10]) | Activity (786-0 [11]) | Activity (HT-29 [12]) | Activity (UACC-62 [13]) | Activity (PC-3 [14]) | Activity (OVCAR-3 [15])
C=C(C)[C@@H]1CC=C(Cn2cc(COc3ccccc3C3NC(=O)NC(C)=C3C(=O)OCC)nn2)CC1 (some centres not stated) | > 100 | > 100 | > 100 | > 100 | > 100 | > 100 | > 100 | 81.2 | > 100 | 294.37 | – | – | – | – | – | – | – | –
C=C(C)[C@@H]1CC=C(Cn2cc(COc3ccc(C4NC(=O)NC5=C4C(=O)CC(C)(C)C5)cc3)nn2)CC1 (some centres not stated) | 29.9 | 6.61 | > 100 | > 100 | 53.2 | > 100 | 24 | 29.3 | > 100 | 436.18 | 66 | – | – | – | – | – | – | –
C=C(C)[C@@H]1CC=C(Cn2cc(COc3cccc(C4NC(=O)NC(C)=C4C(=O)OCC)c3)nn2)CC1 (some centres not stated) | 22.9 | 12.2 | 42.5 | > 100 | 39.7 | > 100 | > 100 | 18.4 | 73.4 | 507.82 | 41.7 | – | – | – | – | – | – | –
C=C(C)[C@@H]1CC=C(Cn2cc(COc3ccc(C4NC(=O)NC(C)=C4C(C)=O)cc3)nn2)CC1 (some centres not stated) | 20.5 | 20 | 29 | > 100 | 23.3 | 78.2 | 49.3 | 32.6 | 62.6 | 44.47 | – | – | – | – | – | – | – | –
C=C(C)[C@@H]1CC=C(Cn2cc(COc3ccc(C4NC(=O)NC5=C4C(=O)CC(C)(C)C5)cc3OC)nn2)CC1 (some centres not stated) | 86.2 | 44 | 91.9 | > 100 | > 100 | > 100 | > 100 | 95 | > 100 | 71.34 | – | – | – | – | – | – | – | –
C=C(C)[C@@H]1CC=C(Cn2cc(COc3ccccc3C3NC(=O)NC(C)=C3C(C)=O)nn2)CC1 (some centres not stated) | 34.2 | 30.2 | 68.7 | > 100 | 80.3 | 83.1 | 62 | 34.3 | 79.5 | 29.51 | – | – | – | – | – | – | – | –
C=C(C)[C@@H]1CC=C(Cn2cc(COc3ccc(C4NC(=O)NC(C)=C4C(=O)OCC)cc3OC)nn2)CC1 (some centres not stated) | 26.7 | 11.3 | 82.5 | > 100 | 87.3 | > 100 | 54.4 | 53.8 | > 100 | 75.76 | – | – | – | – | – | – | – | –
CCOC(=O)C1=C(C)NC(=S)NC1c1cccc(O)c1 (configuration not stated) | – | – | – | – | – | – | – | – | – | – | – | Active | Active | Active | Active | Active | Active | Active
C=C(C)[C@@H]1CC=C(Cn2cc(COc3ccc(C4NC(=O)NC(C)=C4C(=O)OCC)cc3)nn2)CC1 (some centres not stated) | 19.2 | 12.4 | 43.1 | > 100 | 97.1 | > 100 | 92.2 | 6.9 | 77.1 | 165.69 | – | – | – | – | – | – | – | –
CCOC(=O)C1=C(C)NC(=O)NC1c1cccc(O)c1 (configuration not stated) | – | – | – | – | – | – | – | – | – | – | – | Active | Active | Active | Active | Active | Active | Active
C=C(C)[C@@H]1CC=C(Cn2cc(COc3cc(C4NC(=O)NC(C)=C4C(=O)OCC)ccc3OC)nn2)CC1 (some centres not stated) | 37.8 | 98.1 | > 100 | > 100 | > 100 | > 100 | > 100 | 13.5 | > 100 | 79.75 | – | – | – | – | – | – | – | –
C=C(C)[C@@H]1CC=C(Cn2cc(COc3ccccc3C3NC(=O)NC4=C3C(=O)CC(C)(C)C4)nn2)CC1 (some centres not stated) | 26.5 | 27 | 45 | > 100 | 26.7 | 38.7 | 21.7 | 11.8 | 28.9 | 78.72 | – | – | – | – | – | – | – | –
C=C(C)[C@@H]1CC=C(Cn2cc(COc3cc(C4NC(=O)NC(C)=C4C(C)=O)ccc3OC)nn2)CC1 (some centres not stated) | > 100 | > 100 | > 100 | 84.9 | > 100 | > 100 | > 100 | > 100 | 96 | 486.19 | – | – | – | – | – | – | – | –
C=C(C)[C@@H]1CC=C(Cn2cc(COc3cc(C4NC(=O)NC5=C4C(=O)CC(C)(C)C5)ccc3OC)nn2)CC1 (some centres not stated) | 62 | 8.28 | 44.8 | > 100 | > 100 | > 100 | 79.9 | > 100 | > 100 | 451.02 | 54.5 | – | – | – | – | – | – | –
C=C(C)[C@@H]1CC=C(Cn2cc(COc3ccc(C4NC(=O)NC(C)=C4C(C)=O)cc3OC)nn2)CC1 (some centres not stated) | 3.83 | 77.9 | 53.3 | 80.2 | 88.1 | > 100 | 85.7 | 48 | 95 | 147.92 | – | – | – | – | – | – | – | –
C=C(C)[C@@H]1CC=C(Cn2cc(COc3cccc(C4NC(=O)NC5=C4C(=O)CC(C)(C)C5)c3)nn2)CC1 (some centres not stated) | 20.9 | 26 | 31 | > 100 | > 100 | 51.6 | 21.9 | > 100 | 49 | 36.44 | – | – | – | – | – | – | – | –
C=C(C)[C@@H]1CC=C(Cn2cc(COc3cccc(C4NC(=O)NC(C)=C4C(C)=O)c3)nn2)CC1 (some centres not stated) | 31.6 | 30.5 | 43 | > 100 | 44.1 | > 100 | 49.8 | 13.3 | 86.2 | 115.66 | – | – | – | – | – | – | – | –
COc1cccc2c1C(=O)c1c(O)c3c(c(O)c1C2=O)C[C@@](O)(C(=O)CO)C[C@@H]3O[C@H]1C[C@H](N)[C@H](O)[C@H](C)O1 [DOXORUBICIN] | 1.66 | 0.09 | 0.99 | 0.78 | 0.02 | 0.46 | 15.7 | 0.04 | 0.88 | 1.47 | – | – | – | – | – | – | – | –
